Source: ChEMBL document CHEMBL1141335, “Epicoccamides B-D, glycosylated tetramic acid derivatives from an Epicoccum sp. associated with the tree fungus Pholiota squarrosa” (J Nat Prod, 2007)
Activity calls are given as the source filed them. The calls are words filed in the database; no cut-off is given here.

Columns and labels:
K562 = test: Antiproliferative activity against human K562 cells; format: functional
HeLa = test: Cytotoxicity against human HeLa cells; format: functional; details: for CC50: Homo sapiens, HeLa
In short: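 HeLa Ohio cells grown 2 days to confluent monolayers, then growth medium replaced with nine 2-fold compound dilutions in test medium. Incubated 72 h at 37 °C, 5% CO2. Cells fixed, washed and stained, with OD read at 660 nm. Viability taken as % of six untreated controls. CC50 calculated from the mean dose–response curve of two assays.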

[1] = Antiproliferative activity against mouse L929 cells; format: cell-based
[2] = system: Remotididymella destructiva; test: Induction of pigment formation in Phoma destructiva at 1.7 mM; format: functional, organism-based
In short: (§1)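 Phoma destructiva vegetative mycelium grown on malt agar plates (malt extract, glucose, yeast extract, (NH4)2SO4, pH 6.0), set up like an agar-well diffusion assay. 50 µL of purified metabolite placed in 9 mm agar wells. Plates incubated for three days, then scored visually for changes in pigment and aerial mycelium formation.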

[3] = system: Remotididymella destructiva; test: Induction of morphogenesis in Phoma destructiva at 1.7 mM; format: functional, organism-based; in short: as §1

GI50 (K562) [µM] | Compound | CC10 (HeLa) [µM] | CC50 (HeLa) [µM] | GI50 [1] [µM] | Activity [2] | Activity [3]
> 90 | CC(CCCCCCCCCCCCCCO[C@@H]1O[C@H](CO)[C@@H](O)[C@H](O)[C@@H]1O)C(=O)C1=C(O)N(C)C(C)C1=O (stereo partly drawn) | 51.3 | > 90 | > 90 |  | 
52.7 | CC(=O)O[C@@H]1[C@H](O)[C@H](OCCCCCCCCCCCCCCC(C)C(=O)C2=C(O)N(C)C(C)C2=O)O[C@H](CO)[C@H]1O (stereo partly drawn) | 26.2 | 44.2 | 71.1 |  | 
33.7 | CC(=O)OC[C@H]1O[C@@H](OCCCCCCCCCCCCCCC(C)C(=O)C2=C(O)N(C)C(C)C2=O)[C@@H](O)[C@@H](O)[C@@H]1O (stereo partly drawn) [EPICOCCAMIDE C] | 13.6 | 29 | 57.2 |  | 
33.3 | CC(CCCCCCCCCCCCCCCCO[C@@H]1O[C@H](CO)[C@@H](O)[C@H](O)[C@@H]1O)C(=O)C1=C(O)N(C)C(C)C1=O (stereo partly drawn) [EPICOCCAMIDE D] | 11.6 | 17 | 50.5 | Active | Active
